Reference: ChEMBL document CHEMBL1208732, “Addressing PXR liabilities of phthalazine-based hedgehog/smoothened antagonists using novel pyridopyridazines” (Bioorg Med Chem Lett, 2010)

Experiments:
Protein smoothened [1] = target: Protein smoothened (Homo sapiens, UniProt Q99835); experiment: Antagonist activity at human Smo receptor in HEPM cells assessed as inhibition of Gli expression after 24 hrs by quantigene assay; format: functional, cell-based
In short: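 HEPM cells incubated with compound in MEM with 0.5% charcoal-dextran treated FBS and […] myristoylated mouse Shh protein. GLI expression measured 24 h after adding compound and Shh, using a Quantigene assay.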

[2] = target: T1, Nuclear receptor subfamily 1 group I member 2 (Homo sapiens, UniProt O75469); experiment: Activation of human PXR expressed in HepG2 cells assessed as luciferase activity at 2 uM by chemiluminescence assay relative to rifampin; format: cell-based; conditions: hepg2, 2 µM
T1 sequence (O75469 whole entry): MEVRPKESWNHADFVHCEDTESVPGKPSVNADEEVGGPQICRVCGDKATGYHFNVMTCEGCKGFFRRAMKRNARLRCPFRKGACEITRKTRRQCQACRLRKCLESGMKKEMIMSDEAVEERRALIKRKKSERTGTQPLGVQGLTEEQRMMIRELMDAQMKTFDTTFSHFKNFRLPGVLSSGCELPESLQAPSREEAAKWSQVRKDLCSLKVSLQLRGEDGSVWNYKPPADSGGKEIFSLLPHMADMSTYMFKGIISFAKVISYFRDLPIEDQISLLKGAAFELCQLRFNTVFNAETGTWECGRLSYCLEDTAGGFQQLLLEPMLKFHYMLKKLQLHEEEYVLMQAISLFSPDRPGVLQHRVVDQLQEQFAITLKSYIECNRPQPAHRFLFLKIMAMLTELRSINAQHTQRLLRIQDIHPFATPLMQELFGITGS
In short: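 HepG2 cells transfected with a luciferase reporter construct driven by human PXR cDNA. Luciferase activity read by chemiluminescence and expressed as percent of the rifampin control.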

[3] = Metabolic stability in rat liver microsomes assessed as compound turn over after 30 mins; format: ADME, Microsome; conditions: read-out: Activity
In short: (§1)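 Percent turnover of compound within 30 min in human or rat liver microsome homogenates.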

[4] = Metabolic stability in human liver microsomes assessed as compound turn over after 30 mins; format: ADME, Microsome; conditions: read-out: Activity; in short: as §1
Protein smoothened [5] = target: Protein smoothened (Mus musculus, UniProt P56726); experiment: Antagonist activity at mouse cloned Smo receptor expressed in NIH-3T3 cells co expressing Gli1 binding site after 15 hrs by luciferase reporter gene assay; format: cell-based, NIH3T3
Protein smoothened (Mus musculus, UniProt P56726), sequence (P56726 whole entry): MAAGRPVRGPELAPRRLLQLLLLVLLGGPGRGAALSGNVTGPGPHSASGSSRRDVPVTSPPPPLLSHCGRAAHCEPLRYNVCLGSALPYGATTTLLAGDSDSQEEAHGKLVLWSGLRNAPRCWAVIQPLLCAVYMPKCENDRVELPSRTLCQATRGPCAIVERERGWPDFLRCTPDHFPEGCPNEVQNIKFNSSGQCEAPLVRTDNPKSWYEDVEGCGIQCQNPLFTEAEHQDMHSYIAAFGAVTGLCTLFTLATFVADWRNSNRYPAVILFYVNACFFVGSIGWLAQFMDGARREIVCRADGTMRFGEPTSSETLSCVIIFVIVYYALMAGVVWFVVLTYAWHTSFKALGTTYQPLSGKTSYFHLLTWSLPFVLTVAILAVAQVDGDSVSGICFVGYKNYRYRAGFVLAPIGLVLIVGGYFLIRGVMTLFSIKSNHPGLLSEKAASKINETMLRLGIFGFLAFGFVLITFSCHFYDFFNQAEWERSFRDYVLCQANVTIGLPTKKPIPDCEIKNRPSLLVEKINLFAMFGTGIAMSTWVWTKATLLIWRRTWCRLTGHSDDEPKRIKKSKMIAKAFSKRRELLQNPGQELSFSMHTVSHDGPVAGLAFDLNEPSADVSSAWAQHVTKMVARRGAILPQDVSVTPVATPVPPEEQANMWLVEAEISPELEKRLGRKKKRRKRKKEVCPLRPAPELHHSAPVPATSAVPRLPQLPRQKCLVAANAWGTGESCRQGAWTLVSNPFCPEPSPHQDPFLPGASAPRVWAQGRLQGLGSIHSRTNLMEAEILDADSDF
In short: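 Stable NIH-3T3 clone carrying a luciferase reporter (pGL4.16) with five consensus Gli1 binding sites. Cells incubated 15 h with compound in Optimem with 0.5% charcoal-dextran treated FBS and […] myristoylated mouse Shh. Luciferase read with Bright-Glo on a luminometer. Threefold dilution series, run in quadruplicate.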

[6] = Clearance in rat at 0.5 mg/kg, iv; format: ADME, organism-based; parameters: dose 0.5 mg/kg, route intravenous; conditions: in vivo
In short: (§2)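 Pharmacokinetics measured in rat or mouse, with intravenous dosing at 0.5 mg/kg and oral dosing at 2 mg/kg. Reported parameters are iv clearance, Vdss, oral AUC and %F.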

[7] = Volume of distribution at steady state in rat at 0.5 mg/kg, iv and 2 mg/kg, po; format: ADME, organism-based; conditions: in vivo, read-out: Vdss; in short: as §2
[8] = AUC in rat at 2 mg/kg, po; format: ADME, organism-based; parameters: dose 2 mg/kg, route oral; conditions: plasma; in short: as §2
[9] = Oral bioavailability in rat at 2 mg/kg; format: ADME, organism-based; conditions: in vivo; in short: as §2
Mus musculus [10] = experiment: Clearance in mouse at 0.5 mg/kg, iv; format: ADME, organism-based; parameters: dose 0.5 mg/kg, route intravenous; conditions: in vivo; in short: as §2
[11] = Volume of distribution at steady state in mouse at 0.5 mg/kg, iv and 2 mg/kg, po; format: ADME, organism-based; conditions: in vivo, read-out: Vdss; in short: as §2
Mus musculus [12] = experiment: AUC in mouse at 2 mg/kg, po; format: ADME, organism-based, Plasma; parameters: dose 2 mg/kg, route oral; conditions: in vivo; in short: as §2
Mus musculus [13] = experiment: Oral bioavailability in mouse at 2 mg/kg; format: ADME, organism-based; conditions: in vivo; in short: as §2
Mus musculus [14] = experiment: Reduction of Gli1 expression in po dosed NOD-SCID mouse skin after 6 hrs by RT-PCR analysis; format: functional, organism-based
In short: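 Female NOD-Scid mice aged 5–8 weeks had one hind flank shaved, then regrown hair removed with wax strips 4 days later. After 5 days mice were dosed orally with compound or vehicle, and skin was harvested 6 h post-dose into RNALater. Tissue homogenized and RNA purified. Four mice per group, two samples per animal, analysed by Dunnett's method.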

[15] = Fraction unbound in mouse plasma by ultra centrifugation method; format: ADME, cell-free

Protein smoothened (Homo sapiens, UniProt Q99835), sequence (Q99835 whole entry): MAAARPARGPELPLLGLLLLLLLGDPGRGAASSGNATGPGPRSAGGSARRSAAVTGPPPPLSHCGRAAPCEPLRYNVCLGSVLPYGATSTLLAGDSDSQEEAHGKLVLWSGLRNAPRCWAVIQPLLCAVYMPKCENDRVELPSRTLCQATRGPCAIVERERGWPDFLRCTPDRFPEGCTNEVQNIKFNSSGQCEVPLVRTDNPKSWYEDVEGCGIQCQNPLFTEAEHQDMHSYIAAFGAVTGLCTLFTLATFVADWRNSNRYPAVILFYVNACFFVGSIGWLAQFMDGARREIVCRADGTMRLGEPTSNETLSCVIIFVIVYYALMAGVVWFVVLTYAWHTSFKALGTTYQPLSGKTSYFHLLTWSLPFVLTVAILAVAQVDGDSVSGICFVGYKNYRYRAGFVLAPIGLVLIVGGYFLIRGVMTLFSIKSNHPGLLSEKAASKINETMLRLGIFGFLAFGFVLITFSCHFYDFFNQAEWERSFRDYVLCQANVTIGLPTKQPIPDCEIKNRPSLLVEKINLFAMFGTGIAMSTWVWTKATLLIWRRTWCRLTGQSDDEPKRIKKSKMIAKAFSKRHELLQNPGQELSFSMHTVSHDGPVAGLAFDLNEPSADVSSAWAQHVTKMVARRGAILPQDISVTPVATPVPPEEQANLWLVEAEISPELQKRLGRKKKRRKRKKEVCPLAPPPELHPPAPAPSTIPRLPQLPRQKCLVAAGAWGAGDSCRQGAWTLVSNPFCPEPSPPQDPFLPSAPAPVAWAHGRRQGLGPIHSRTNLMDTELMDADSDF

SMILES	IC50 (Protein smoothened [1]) [nM]	Activity [2] [%]	metabolised at 0.5 h [3] [%]	metabolised at 0.5 h [4] [%]	also measured
C[C@@H]1CN(C(=O)c2ccccc2)CCN1c1nnc(-c2ccc(N3CCOCC3)cc2)c2ccccc12	21	6.6	28	19	
O=C(c1ccccc1)N1CCN(c2nnc(-c3ccc(Cl)c(Cl)c3)c3ccccc23)CC1		48	13		
C[C@@H]1CN(C(=O)c2ccccc2)CCN1c1nnc(-c2ccccc2)c2cccnc12	16	5.7		56	
C[C@@H]1CN(C(=O)c2ccccc2)CCN1c1nnc(-c2ccccc2)c2ccncc12	5.8	4.9		13	IC50 (Protein smoothened [5]): 3 nM; clearance [6]: 7.5 mL/min/kg; Vd [7]: 1.4 L/kg; AUC [8]: 1600 ng·h/mL; bioavailability [9]: 35%
C[C@@H]1CN(C(=O)c2ccccc2)CCN1c1nnc(-c2ccccn2)c2ccccc12	57	16	17	12	
C[C@@H]1CN(C(=O)c2ccccc2)CCN1c1nnc(-c2ccccc2)c2cnccc12	12	7.5		30	
C[C@@H]1CN(C(=O)c2ccccc2)CCN1c1nnc(-c2ccccc2)c2ccccc12		30	12		clearance [6]: 4.67 mL/min/kg; Vd [7]: 1.7 L/kg; AUC [8]: 1800 ng·h/mL; bioavailability [9]: 15%
C[C@@H]1CN(C(=O)c2ccccc2)CCN1c1nnc(-c2ccc(N(C)C)cc2)c2ccccc12		17			
C[C@H]1CN(C(=O)c2ccccc2)CCN1c1nnc(-c2ccccc2)c2ccccc12		32	< 10	< 10	
C[C@@H]1CN(C(=O)c2ccccc2)CCN1c1nnc(-c2ccc(C(N)=O)cc2)c2ccccc12	19	5.9	< 10	< 10	
O=C(c1ccccc1)N1CCN(c2nnc(-c3ccccc3)c3ccccc23)CC1		12	39		
C[C@@H]1CN(C(=O)c2ccccc2)CCN1c1nnc(-n2ccnc2)c2ccccc12	> 1000	3.7	16	< 10	
C[C@@H]1CN(C(=O)c2ccccc2)CCN1c1nnc(-c2ccc(C(=O)O)cc2)c2ccccc12	> 1000	2.7	< 10	< 10	
C[C@@H]1CN(C(=O)c2ccccc2)CCN1c1nnc(-c2ccncc2)c2ccccc12	25	25	36	11	
C[C@@H]1CN(C(=O)c2ccccc2)CCN1c1nnc(-c2ccc(CC(N)=O)cc2)c2ccccc12	4.8	2.7	10	10	clearance [6]: 18.3 mL/min/kg; Vd [7]: 1.4 L/kg; AUC [8]: 460 ng·h/mL; bioavailability [9]: 22%
C[C@@H]1CN(C(=O)c2ccccc2)CCN1c1nnc(-c2ccc(C(F)(F)F)cc2)c2ccncc12	1	9	< 10	10	IC50 (Protein smoothened [5]): 0.7 nM; clearance [6]: 7.67 mL/min/kg; CL (Mus musculus [10]): 10.7 mL/min/kg; Vd [7]: 3.5 L/kg; Vd [11]: 2 L/kg; AUC [8]: 3300 ng·h/mL; AUC (Mus musculus [12]): 3500 ng·h/mL; bioavailability [9]: 73%; F (Mus musculus [13]): 46%; EC50 (Mus musculus [14]): 460 nM; fraction unbound [15]: 0.035
C[C@@H]1CN(C(=O)c2ccccc2)CCN1c1nnc(-c2ccc(C(F)(F)F)cc2)c2ccccc12		81			AUC [8]: 1200 ng·h/mL; fraction unbound [15]: 0.06
C[C@@H]1CN(C(=O)c2ccccc2)CCN1c1nnc(-c2ccc(CO)cc2)c2ccccc12		3	15		clearance [6]: 95 mL/min/kg; Vd [7]: 1.8 L/kg
C[C@@H]1CN(C(=O)c2ccccc2)CCN1c1nnc(-c2ncco2)c2ccccc12	> 1000	7.8	22	< 10	
CC(=O)Oc1ccc(-c2nnc(N3CCN(C(=O)c4ccccc4)C[C@H]3C)c3ccccc23)cc1	3.3	6.1	> 95	> 95	
C[C@@H]1CN(C(=O)c2ccccc2)CCN1c1nnc(-c2cccnc2)c2ccccc12	79	23	16	19	
C[C@H]1CN(C(=O)c2ccccc2)CCN1c1nnc(-c2ccc(F)cc2)c2ccccc12	12	61	21	< 10	
C[C@@H]1CN(C(=O)c2ccccc2)CCN1c1nnc(-c2ccccc2)c2ncccc12	66	4.1		13	
C[C@@H]1CN(C(=O)c2ccccc2)CCN1c1nnc(-c2cncnc2)c2ccccc12	> 1000	7.1	< 10	< 10	
C[C@@H]1CN(C(=O)c2ccccc2)CCN1c1nnc(-n2cccc2)c2ccccc12	8.7	12	63	54	
C[C@@H]1CN(C(=O)c2ccccc2)CCN1c1nnc(-n2ccc3ccccc32)c2ccccc12	8	74	72	55	
